This is an account of results in ChEMBL document CHEMBL4007441, “Novel Design of Heptad Amphiphiles To Enhance Cell Selectivity, Salt Resistance, Antibiofilm Properties and Their Membrane-Disruptive Mechanism” (J Med Chem, 2017).

Calls of active or inactive are those of the source. The calls are words filed in the database; no cut-off is given here.

The subject of data set [1] is Pseudomonas aeruginosa. The data set can be described thus: Antibacterial activity against Pseudomonas aeruginosa ATCC 27853 after 18 hrs in presence of ZnCl2 by broth microdilution method. The format is functional. The following applies: ATCC 27853, 18 h. In outline:
(§1)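 Broth microdilution MIC against ATCC 27853 in Mueller-Hinton broth with added salt at final concentrations: NaCl 150 mM, KCl 4.5 mM, NH4Cl 6 µM, ZnCl2 8 µM, FeCl3 4 µM. Inoculum about 1 × 10^6 CFU/mL from exponential phase, mixed 1:1 with two-fold peptide dilutions. MIC read as no visible turbidity after 18 h at 37 °C.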
Background: Dilution methods test growth across graded concentrations, often in twofold steps.

Data set [2] concerns RAW264.7. The data set can be described thus: Downregulation of LPS-induced IL-6 mRNA expression in mouse RAW264.7 cells at 10 mg/L after 18 hrs by real-time PCR analysis. It is filed as functional, cell-based. In short, it runs like this: (§2)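 qRT-PCR: RAW264.7 cells were stimulated with LPS (100 ng/mL) with or without peptide at 10 mg/L for 18 h at 37 °C. Total RNA was taken up with TRIzol. Transcript levels were normalized to GAPDH and expressed as fold change versus untreated cells. Three experiments, triplicates each.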
(In qPCR the cycle at which signal appears reflects the starting amount.)

Data set [3] has as its system Pseudomonas aeruginosa. The data set can be described thus: Antibacterial activity against Pseudomonas aeruginosa 26305 clinical isolate after 18 hrs by broth microdilution method. The format is functional. The conditions noted are these: Pseudomonas aeruginosa, 26305, 18 h.
Data set [4] deals with RAW264.7. The data set can be described thus: Inhibition of LPS-induced NO production in mouse RAW264.7 cells at 10 mg/L after 18 hrs by Griess assay. The format is functional, cell-based. In short, it runs like this:
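RAW264.7 cells (5 × 10^5/well) were stimulated with LPS at 100 ng/mL, with or without peptide at 10 mg/L, for 18 h at 37 °C. Nitrite in the medium was measured with Griess reagent at 540 nm against a NaNO2 standard curve. Three independent experiments.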
In general terms: The Griess reaction detects nitrite, a stable product of nitric oxide.

Data set [5] deals with Pseudomonas aeruginosa. The data set can be described thus: Antibacterial activity against ceftazidime-resistant Pseudomonas aeruginosa 11431 after 18 hrs by broth microdilution method. It is filed as functional. The following applies: Pseudomonas aeruginosa, 11431, 18 h. In short, it runs like this:
(§3)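 Broth microdilution in Mueller-Hinton broth. Exponential-phase bacteria (37 °C, 220 rpm shaking) were diluted to about 1 × 10^6 CFU/mL and mixed 1:1 with two-fold serial peptide dilutions. MIC is the lowest concentration with no visible turbidity after 18 h at 37 °C. Controls were uninoculated MHB and untreated culture. Run at least three times, two replicates each.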

Data set [6] concerns Pseudomonas aeruginosa. Kind of data set: Antibacterial activity against Pseudomonas aeruginosa ATCC 27853 after 18 hrs in presence of NH4Cl by broth microdilution method. It is filed as functional. The conditions noted are these: ATCC 27853, 18 h. In outline: as §1
The subject of data set [7] is Pseudomonas aeruginosa. The data set can be described thus: Antibacterial activity against Pseudomonas aeruginosa CICC 21625 after 18 hrs by broth microdilution method. It is filed as functional. The conditions noted are these: CICC 21625, 18 h. In outline:
as §3

A further data set relates to Escherichia coli. Kind of data set: microbe, parasite or virus in culture. The conditions noted are these: ATCC 25922, 18 h.
Data set [8] deals with Pseudomonas aeruginosa. Kind of data set: Antibacterial activity against Pseudomonas aeruginosa 21328 clinical isolate after 18 hrs by broth microdilution method. It is filed as functional. The following applies: Pseudomonas aeruginosa, 21328, 18 h.
The test system of data set [9] is Lipopolysaccharide (LPS). Kind of data set: Inhibition of BODIPY-TR-cadaverine binding to Pseudomonas aeruginosa 10 LPS by fluorescence spectrophotometric analysis.
The test system of data set [10] is Pseudomonas aeruginosa. Kind of data set: Antibacterial activity against Pseudomonas aeruginosa CICC 10419 after 18 hrs by broth microdilution method. It is filed as functional. The conditions noted are these: CICC 10419, 18 h. In outline:
as §3

Data set [11] concerns Pseudomonas aeruginosa. Kind of data set: Antibacterial activity against Pseudomonas aeruginosa ATCC 27853 after 18 hrs in presence of FeCl3 by broth microdilution method. The format is functional. The conditions noted are these: ATCC 27853, 18 h. In outline:
as §1

In data set [12] the test system is RAW264.7. The data set can be described thus: Inhibition of LPS-induced iNOS expression in mouse RAW264.7 cells at 10 mg/L after 18 hrs by Western blot analysis. It is filed as functional, cell-based. In short, it runs like this:
(§4)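 Western blot of RAW264.7 lysates after 18 h with LPS at 100 ng/mL, with or without peptide at 10 mg/L. Lysates were run on 8% or 12% SDS-PAGE, transferred to PVDF and blocked in 5% milk/TBST. Primary antibodies were applied at 4 °C overnight, then HRP secondary and ECL detection. β-actin was the loading control.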

The subject of data set [13] is Pseudomonas aeruginosa. Kind of data set: Antibiofilm activity in Pseudomonas aeruginosa ATCC 27853 assessed as reduction in biomass after 24 hrs by crystal violet staining-based method. It is filed as functional. In outline: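 Overnight culture was diluted 1:100 and grown 24 h at 37 °C to form biofilms. Loose cells were removed and fresh broth added with peptide at 1×, 4× or 8× MIC for another 24 h. Biofilms were stained with 0.1% crystal violet for 10 min, washed, and dye extracted in 95% ethanol before reading absorbance. Results are % of untreated biofilm; three repeats in duplicate, mean ± SD.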

Data set [14] concerns Lipopolysaccharide (LPS). Kind of data set: Binding affinity to Pseudomonas aeruginosa ATCC 27853 LPS by SPR spectroscopic analysis. In outline: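 Biacore SPR. Peptides were amine-coupled to CM5 chips at 20 µg/mL in 10 mM acetate pH 6.0, giving about 1300 RU. LPS at 3.125–12.5 µg/mL in 20 mM Tris/100 mM NaCl pH 7.4 was flowed at 10 µL/min. Surfaces were regenerated with 50 mM NaOH plus 0.05% SDS. Three independent runs.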

Data set [15] relates to RAW264.7. Kind of data set: Cytotoxicity in mouse RAW264.7 cells after 24 hrs by MTT assay. It is filed as cell-based. The conditions noted are these: raw264.7, 24 h.
For data set [16], the system named is RAW264.7. Kind of data set: Downregulation of LPS-induced IL-1beta mRNA expression in mouse RAW264.7 cells at 10 mg/L after 18 hrs by real-time PCR analysis. The format is functional, cell-based. In outline:
as §2

Data set [17] relates to Pseudomonas aeruginosa. The data set can be described thus: Antibacterial activity against Pseudomonas aeruginosa ATCC 27853 after 18 hrs in presence of MgCl2 by broth microdilution method. It is filed as functional. The conditions noted are these: ATCC 27853, 18 h. In short, it runs like this: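 Broth microdilution MIC in MHB against the reference strain. About 1 × 10^6 CFU/mL exponential-phase inoculum mixed 1:1 with two-fold peptide dilutions in medium containing 1 mM MgCl2 (final). Lowest concentration with no visible turbidity after 18 h at 37 °C.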

For data set [18], the system named is RAW264.7. The data set can be described thus: Inhibition of LPS-induced IkappaB-alpha protein degradation in mouse RAW264.7 cells at 10 mg/L after 18 hrs by Western blot analysis. The format is functional, cell-based. In short, it runs like this:
as §4

Data set [19] relates to RAW264.7. Kind of data set: Downregulation of LPS-induced TNF-alpha mRNA expression in mouse RAW264.7 cells at 10 mg/L after 18 hrs by real-time PCR analysis. The format is functional, cell-based. In outline: as §2
The subject of data set [20] is Pseudomonas aeruginosa. Kind of data set: Antibacterial activity against Pseudomonas aeruginosa ATCC 27853 assessed as induction of outer membrane permeabilization by measuring NPN uptake by spectrofluorophotometric analysis. It is filed as functional. In short, it runs like this: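 Exponential-phase cells were washed in HEPES pH 7.4 with 5 mM glucose and diluted to about 10^5 CFU/mL. NPN was added at 10 µM final, then peptide at varying concentrations. Fluorescence (ex 350/em 420 nm) was followed to plateau. Values are % NPN uptake relative to polymyxin B at 10 mg/L (100%). Three experiments, duplicates.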

Data set [21] concerns Pseudomonas aeruginosa. Kind of data set: Drug uptake in Pseudomonas aeruginosa ATCC 27853 treated with FITC-labeled compound at MIC after 30 mins by confocal fluorescence microscopy. The format is ADME. The conditions noted are these: 0.5 h. In outline: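 Cells were pelleted at 5,000 g for 5 min, washed three times in PBS, smeared and imaged by confocal microscopy with 488 nm excitation.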

In data set [22] the test system is RAW264.7. The data set can be described thus: Downregulation of LPS-induced TNF-alpha level in mouse RAW264.7 cells at 10 mg/L after 18 hrs by ELISA. The format is functional, cell-based. In short, it runs like this:
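ELISA of secreted TNF-α in culture medium of RAW264.7 cells treated 18 h with LPS 100 ng/mL alone or with peptide at 10 mg/L. Samples were run in duplicate; release was normalized to untreated controls.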

Consider H-LRRLRRRWWRRRLRRL-NH2, for which the MIC with Pseudomonas aeruginosa [1] was found to be 8 µg/mL; with Pseudomonas aeruginosa [3], 8 µg/mL; in the data set with Pseudomonas aeruginosa [5], 16 µg/mL; in the data set on Pseudomonas aeruginosa [6], 8 µg/mL; with Pseudomonas aeruginosa [7], 16 µg/mL; in the data set with Escherichia coli, 16 µg/mL. Also, the MIC in the data set on Pseudomonas aeruginosa [8] turned out to be 32 µg/mL; against Pseudomonas aeruginosa [10] it was 16 µg/mL; with Pseudomonas aeruginosa [11], 8 µg/mL; in the data set on Pseudomonas aeruginosa [17], 32 µg/mL. For the same substance, the result with RAW264.7 [2], in the data set on RAW264.7 [16], in the data set on RAW264.7 [19] and with RAW264.7 [22] was Active. Besides, the inhibition result in the data set on RAW264.7 [4], in the data set on RAW264.7 [12] and with RAW264.7 [18] was “Active” throughout. For the same substance, the Activity result in the data set with Lipopolysaccharide (LPS) [9], with Pseudomonas aeruginosa [13], with Lipopolysaccharide (LPS) [14] and with Pseudomonas aeruginosa [20] was “Dose-dependent effect” in each case. Also, the CC10 with RAW264.7 [15] was determined as 128 µg/mL. Further, the Drug uptake entry in the data set with Pseudomonas aeruginosa [21] is “Active”.

Turning to H-LRRLRRRWWWRRRLRRL-NH2, the MIC came to 8 µg/mL with Pseudomonas aeruginosa [1]; 4 µg/mL with Pseudomonas aeruginosa [3]; 4 µg/mL against Pseudomonas aeruginosa [5]; 4 µg/mL in the data set on Pseudomonas aeruginosa [6]; 8 µg/mL against Pseudomonas aeruginosa [7]; 4 µg/mL against Escherichia coli. Also, the MIC turned out to be 4 µg/mL in the data set with Pseudomonas aeruginosa [8], 8 µg/mL against Pseudomonas aeruginosa [10], 4 µg/mL in the data set with Pseudomonas aeruginosa [11] and 16 µg/mL with Pseudomonas aeruginosa [17]. Besides, the result with RAW264.7 [2], in the data set on RAW264.7 [16], in the data set on RAW264.7 [19] and in the data set on RAW264.7 [22] was Active. Besides, the inhibition result with RAW264.7 [4], in the data set with RAW264.7 [12] and in the data set with RAW264.7 [18] was “Active” each time. In addition, the Activity entry in the data set on Lipopolysaccharide (LPS) [9], in the data set on Pseudomonas aeruginosa [13], in the data set on Lipopolysaccharide (LPS) [14] and in the data set on Pseudomonas aeruginosa [20] was “Dose-dependent effect” throughout. Further, in the data set on RAW264.7 [15], the CC10 stood at 256 µg/mL. The Drug uptake entry with Pseudomonas aeruginosa [21] is “Active”.
